What was measured:
[1] = target: T1, Adenylate kinase isoenzyme 1 (Rattus norvegicus, UniProt P39069); test: Noncompetitive inhibition of Sprague-Dawley rat muscle adenylate kinase by Lineweaver-Burk plot analysis; conditions: read-out: I50
T1 sequence (P39069 whole entry): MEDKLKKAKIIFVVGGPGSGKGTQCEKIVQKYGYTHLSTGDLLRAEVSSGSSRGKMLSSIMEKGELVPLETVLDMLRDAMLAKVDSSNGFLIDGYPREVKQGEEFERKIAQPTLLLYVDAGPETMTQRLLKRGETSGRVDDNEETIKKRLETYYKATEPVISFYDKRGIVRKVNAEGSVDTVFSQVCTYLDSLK
Outline: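 Enzyme source: rat skeletal muscle homogenized in KHPO4/glucose/EDTA/dithioerythritol/glycerol buffer and spun 1 h at 90000g, 2 °C. Electrofocused at pH 6-8; the AK zone (pI 6.4) was dialyzed as for the liver isozymes and held at 4 °C.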

[2] = target: GTP:AMP phosphotransferase AK3, mitochondrial (Rattus norvegicus, UniProt P29411); test: Competitive inhibition of Sprague-Dawley rat liver adenylate kinase 3 by Lineweaver-Burk plot analysis
Outline: (§1)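 Inhibition constants from the coupled NADH assay (A340, 23 °C, 0.25 mM AMP, pH 7.6). Two inhibitor levels were each run against five or more ATP levels: 0.1-0.8 mM for AK II/III, 0.15-1.1 mM for muscle AK. Ki applies to ATP-competitive inhibition and I50 to noncompetitive inhibition.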

[3] = target: Adenylate kinase 2, mitochondrial (Rattus norvegicus, UniProt P29410); test: Competitive inhibition of Sprague-Dawley rat liver adenylate kinase 2 by Lineweaver-Burk plot analysis; outline: as §1
[4] = Noncompetitive inhibition of Escherichia coli adenylate kinase by Lineweaver-Burk plot analysis; conditions: read-out: I50
Outline: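 E. coli B AK partially purified by ammonium sulfate fractionation and DEAE-cellulose chromatography; the single AK-active protein had pI 4.9. ATP KM was 0.06 mM with AMP at 0.13–0.29 mM in the coupled NADH assay (A340, 23 °C, pH 7.6 Tris).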

Chain of GTP:AMP phosphotransferase AK3, mitochondrial (P29411 whole entry): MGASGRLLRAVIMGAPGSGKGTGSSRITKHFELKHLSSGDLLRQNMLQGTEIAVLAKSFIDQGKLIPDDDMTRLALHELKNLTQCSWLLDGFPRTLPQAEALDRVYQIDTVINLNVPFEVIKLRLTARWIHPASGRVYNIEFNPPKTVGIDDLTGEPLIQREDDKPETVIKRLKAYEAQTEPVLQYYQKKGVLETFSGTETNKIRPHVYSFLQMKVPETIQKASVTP

| Structure (SMILES) | IC50 [1] | Ki [2] | Ki [3] | IC50 [4] |
| --- | --- | --- | --- | --- |
| CSc1nc2c(N)ncnc2n1[C@@H]1O[C@H](COP(=O)(O)OP(=O)(O)OP(=O)(O)O)[C@@H](O)[C@H]1O | 5950 µM | 360 µM | 320 µM |  |
| O=C(CI)NCCCCCNc1ncnc2c1ncn2[C@@H]1O[C@H](COP(=O)(O)OP(=O)(O)OP(=O)(O)O)[C@@H](O)[C@H]1O |  |  |  | 4750 µM |
| CC(=O)NCCCCCCNc1ncnc2c1ncn2[C@@H]1O[C@H](COP(=O)(O)OP(=O)(O)OP(=O)(O)O)[C@@H](O)[C@H]1O | 12900 µM | 4750 µM |  |  |
| Nc1ncnc2c1nc(Sc1ccccc1)n2[C@@H]1O[C@H](COP(=O)(O)OP(=O)(O)OP(=O)(O)O)[C@@H](O)[C@H]1O |  |  | 320 µM |  |
| CCCSc1nc2c(N)ncnc2n1[C@@H]1O[C@H](COP(=O)(O)OP(=O)(O)OP(=O)(O)O)[C@@H](O)[C@H]1O | 6150 µM | 65 µM | 55 µM | 4700 µM |
| Nc1ncnc2c1nc(SCCO)n2[C@@H]1O[C@H](COP(=O)(O)OP(=O)(O)OP(=O)(O)O)[C@@H](O)[C@H]1O |  | 220 µM | 250 µM |  |
| Nc1ncnc2c1nc(SCCCCO)n2[C@@H]1O[C@H](COP(=O)(O)OP(=O)(O)OP(=O)(O)O)[C@@H](O)[C@H]1O |  | 130 µM | 145 µM |  |

Continued, values first:

| IC50 [1] | Ki [2] | Ki [3] | IC50 [4] | Structure (SMILES) |
| --- | --- | --- | --- | --- |
| 6200 µM | 60 µM | 75 µM |  | CCCCSc1nc2c(N)ncnc2n1[C@@H]1O[C@H](COP(=O)(O)OP(=O)(O)OP(=O)(O)O)[C@@H](O)[C@H]1O |
|  | 60 µM | 80 µM |  | CCCCCSc1nc2c(N)ncnc2n1[C@@H]1O[C@H](COP(=O)(O)OP(=O)(O)OP(=O)(O)O)[C@@H](O)[C@H]1O |
|  | 50 µM | 80 µM | 5900 µM | CCSc1nc2c(N)ncnc2n1[C@@H]1O[C@H](COP(=O)(O)OP(=O)(O)OP(=O)(O)O)[C@@H](O)[C@H]1O |

Source: ChEMBL document CHEMBL3244193, “Design of species- or isozyme-specific enzyme inhibitors. 3. Species and isozymic differences between mammalian and bacterial adenylate kinases in substituent tolerance in an enzyme-substrate complex” (J Med Chem, 1979)
